Measured values collected from several papers.
Protocols differ between the studies behind these lines.
RAF1 Y340D/Y341D: RAF proto-oncogene serine/threonine-protein kinase (RAF1, Homo sapiens, UniProt P04049, Y340D/Y341D)
RAF1: RAF proto-oncogene serine/threonine-protein kinase (RAF1, Homo sapiens, UniProt P04049)

`CC(C)(C)c1nc2c(s1)c1nc(N)ncc1c1ccc(NS(=O)(=O)c3c(F)cccc3F)c(F)c12` has a remaining activity of 9% (RAF1 Y340D/Y341D; enzyme activity; inhibitor; radiometric; 1 µM).
The inhibition of `COc1cc2ncnc(Nc3ccc(Oc4ccccc4)c(C)c3C)c2cc1OC` is reported as -6% (RAF1 Y340D/Y341D; enzyme activity; inhibitor; 1 µM).
The inhibition of `C=CC(=O)Nc1cc(Nc2nccc(Nc3cc(Cl)c(F)cc3C(C)(C)O)n2)c(OC)cc1N1CC[C@@H](N(C)C)C1` is reported as 10% (RAF1; enzyme activity; inhibitor; 1 µM).
With `CS(=O)(=O)Nc1cccc(-c2csc(NC(=O)CSc3nc4nccnc4c(=O)n3CCc3ccccc3)n2)c1` the inhibition was -1% (RAF1 Y340D/Y341D; enzyme activity; inhibitor; 10 µM).
For `O=C(Nc1cnn(-c2csc(C(=O)NC3COC3)c2)c1)Nc1ccccc1Cl`, the remaining activity was 87% (RAF1; enzyme activity; inhibitor; 5 µM).
`CSc1nc(C)c(-c2ccnc(Nc3ccc(N4CCOCC4)cc3)c2)[nH]1` gave an inhibition of 64.1% (RAF1; enzyme activity; inhibitor; 10 µM).
`C[S+]([O-])c1ccc(-c2nc(-c3ccncc3)c(-c3ccc(F)cc3)[nH]2)cc1` (stereo not shown) gave a remaining signal of 41.1% (RAF1; cell-free assay; 0.5 µM).
With `CCCOc1ccc(OC)c(F)c1C(=O)c1ccc(C(=O)N[C@@H]2CNC[C@H]2NC(=O)c2ccc3[nH]ncc3c2)cc1` the remaining activity was 109% (RAF1; enzyme activity; inhibitor; 10 µM).
With `Cc1ccc(C(=O)NCc2ccsc2)cc1C#Cc1cn(C(C)C)c2ncnc(N)c12` the activity vs control was 15% (RAF1; enzyme activity; inhibitor; 1 µM).
`COc1cc(-c2cc(-c3ccc(N4CCNCC4)cc3)cnc2N)cc(OC)c1OC` gave an inhibition of 2% (RAF1; enzyme activity; inhibitor; 1 µM).
The remaining activity of `O=C(Nc1cnn(-c2csc(C(=O)NC3COC3)c2)c1)Nc1c(F)cccc1Cl` is reported as 92.5% (RAF1; enzyme activity; inhibitor; 5 µM).
The remaining binding of `Cc1cc(-n2nc(Cc3cc(F)cc(C(F)(F)F)c3)nc2C)ccc1C(N)=O` is reported as 87% (RAF1; cell-free assay; competition with immobilised ligand; 1 µM).
With `O=C1Nc2ccc(Cl)cc2C1=Cc1cc(Cl)c(O)c(Cl)c1` the remaining signal was 6.93% (RAF1; cell-free assay; 0.5 µM).
For `CNC(=O)c1cc2c(Oc3ccc(NC(=O)C4(C(=O)Nc5ccc(F)cc5)CC4)cc3)ccnc2cc1OC`, the inhibition was 83% (RAF1; enzyme activity; inhibitor; radiometric; 1 µM).
`CCOCCn1cc(C(=O)Nc2ccc(-n3nc(-c4cccnc4)cc3C(F)(F)F)cn2)ccc1=O` has a remaining binding of 100% (RAF1; cell-free assay; competition with immobilised ligand; 1 µM).
`CN(C)C1CCN(CC#Cc2nn(C3CCCC3)c3nc(NCc4ccccc4)ncc23)C1` (stereo not shown) gave an inhibition of 3% (RAF1 Y340D/Y341D; enzyme activity; inhibitor; FRET; 10 µM).
The remaining binding of `CS(=O)(=O)c1cc(C2(NC(=O)c3cncc4c3cnn4-c3ccc(F)cc3)CC2)ccn1` is reported as 100% (RAF1; cell-free assay; competition with immobilised ligand; 1 µM).
For `COc1cc(Cl)c(C(=O)N[C@@H](CN[C@H]2CC[C@@H](N)CC2)Cc2ccc(C#N)cc2)cc1-c1ccc(CN[C@H](C)c2ccc(C)cc2)o1`, the remaining activity was 97% (RAF1; enzyme activity; inhibitor; 1 µM).
For `Nc1c(C(=O)NCc2ccc(C(=O)NCCCC3CCCCC3)cc2)cnn1-c1ccccc1`, the remaining binding was 100% (RAF1; cell-free assay; competition with immobilised ligand; 0.1 µM).
`Cc1[nH]c(/C=C2\C(=O)Nc3ccc(F)cc32)c(C)c1C(=O)N[C@H]1CCN(C(=O)N(C)C)C1` gave a remaining activity of 100% (RAF1; enzyme activity; inhibitor; 1 µM).
With `CN(C)C(=O)Cn1cc(-c2nc(C3(c4ccc(-c5cnc(N)nc5)cc4)CC3)no2)cn1` the remaining binding was 100% (RAF1; cell-free assay; competition with immobilised ligand; 1 µM).
For `c1nc2c(Nc3ccc4c(c3)OCCO4)nc(Nc3ccc4c(c3)OCCO4)nc2[nH]1`, the activity vs control was 95% (RAF1; enzyme activity; inhibitor; 10 µM).
`CCN(CC)CCNC(=O)c1c(C)[nH]c(/C=C2\C(=O)Nc3ccc(F)cc32)c1C` gave a remaining signal of 110% (RAF1; cell-free assay; 0.5 µM).
With `CC(C)(O)[C@H]1CC[C@H](Nc2ccc3ncc(-c4cccc(C(F)(F)F)c4)n3n2)CC1` the remaining activity was 91.6% (RAF1; enzyme activity; inhibitor; 1 µM).
With `CNCc1ccc(-c2cc(-c3nc(-c4ccc(S(=O)(=O)C(C)C)cc4)cnc3N)on2)cc1` the inhibition was 0% (RAF1; enzyme activity; inhibitor; 0.4 µM).
The remaining binding of `CCOC(=O)c1cc2cc(-c3cc(C(=O)NCc4ccc(C(=O)O)cc4)nn3C)ccc2[nH]1` is reported as 100% (RAF1; cell-free assay; competition with immobilised ligand; 0.1 µM).
`CCN(CC)c1ccc(C2=NNC(=O)CC2C)cc1[N+](=O)[O-]` (stereo not shown) has a remaining activity of 90% (RAF1; enzyme activity; inhibitor; 10 µM).
`O=C(O)[C@@H]1[C@@H](Cn2nnc3ccccc3c2=O)CC[C@H]1C(=O)c1ccc(OCCC2CCOCC2)cc1` gave a remaining binding of 100% (RAF1; cell-free assay; competition with immobilised ligand; 1 µM).
With `CCN(CC)CCNC(=O)c1c(C)[nH]c(/C=C2\C(=O)Nc3ccc(F)cc32)c1C` the remaining activity was 95% (RAF1; enzyme activity; inhibitor; 1 µM).
`c1ccc(N2CCN(Cc3nc4ccccc4[nH]3)CC2)nc1` has a remaining binding of 100% (RAF1; binding; competition with immobilised ligand; 1 µM).
The inhibition of `Cc1ccc(Nc2nccc(N(C)c3ccc4c(C)n(C)nc4c3)n2)cc1S(N)(=O)=O` is reported as 96% (RAF1; enzyme activity; inhibitor; 10 µM).
